PMC7709139 (Molecular imaging, 2015)
Each block holds one molecule with its values, some of them ahead of it. Numbered stars: 1 amine (or outer) side, 2 acyl side, 3 side chain; on linkers, the order of the positions; unused ones are H or OH. Bridge positions count the residues as written; N and C are the ends. Side chains are listed from the residue outwards. Ends that are not written are not given here. Peptide text beside a SMILES is read from it. * marks the point of attachment. X1 = CC(=NO)C(C)(C)NCCC(CCNC(C)(C)C(C)=NO)CCN*; Glutaryl = O=C(CCCC(=O)[*:2])[*:1]

Key:
[1] = tested on: shed Met; assay: Plasma shed Met electrochemiluminescent immunoassay; format: in vivo, human Met in mouse xenograft plasma; conditions: for slope plasma shed Met/tumor mass: PHA-treated
How it was run: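 Blood was collected into EDTA tubes and centrifuged. Plasma was fast-frozen and stored at −70°C; samples from radiolabel-imaged mice were assayed after the radioactivity had decayed. Soluble Met ectodomain was measured by two-site electrochemiluminescent immunoassay with ruthenium-chelate-tagged detection antibody, against a recombinant Met ectodomain–IgG-Fc standard. Naive cohorts were sampled at 1–4 weeks, imaged cohorts at the end. Values were correlated with tumour mass by Spearman analysis, and slopes were given as ng/mL per g.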

[2] = tested on: MKN-45 xenografts; assay: Tumor weight and histologic grading, Cy5^⋆⋆-Met peptide imaged cohort; format: in vivo, athymic female nude mice (human MKN-45 tumor); conditions: treated
How it was run: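 Fluorescence-imaged MKN-45 mice, given the Met TKI 5 days on/2 days off or vehicle, were euthanised after the last imaging session (18 or 25 days). Tumours were weighed (fraction > 0.5 g), fixed in 10% neutral-buffered formalin and paraffin-embedded. Sections were stained with H&E for necrosis and ApopTag for apoptosis, then graded. n = 9 per group.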

[3] = tested on: human lung carcinoma cells; conditions: cited from earlier work
[4] = tested on: gastric carcinoma cells (including MKN-45 cells); conditions: cited from earlier work
[5] = tested on: Met tyrosine kinase; conditions: cited from earlier work
[6] = tested on: MKN-45 xenografts; assay: Tumor volume by 3D ultrasonography, [^99mTc]-Met peptide imaged cohort; format: in vivo, athymic female nude mice (human MKN-45 tumor); conditions: 15 mg/kg i.p. daily
How it was run: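 After each weekly SPECT/CT session in the daily-dosed MKN-45 cohort (Met TKI 15 mg/kg i.p.), 3D ultrasonography was run at 40 MHz with a 0.076 mm step size. Tumour volume was obtained with a parallel ROI algorithm and expressed as % increase from baseline. n = 9 per group; groups were compared by Welch t-test (p < .05).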

[7] = tested on: MKN-45 xenografts; assay: Longitudinal Cy5^⋆⋆-Met peptide fluorescence imaging during PHA 665752 treatment; format: in vivo, athymic female nude mice (human MKN-45 tumor); conditions: for decrease in Cy5^⋆⋆-Met fluorescent signal intensity in tumors vs vehicle: PHA 665752 5 days on/2 days off, n = 9, p < .05
[8] = tested on: MKN-45 xenografts; assay: Longitudinal [^99mTc]-Met peptide SPECT imaging during PHA 665752 treatment; format: in vivo, athymic female nude mice (human MKN-45 tumor); conditions: for decrease in [^99mTc]-Met peptide tumor uptake (%ID/g) vs vehicle: PHA 665752 15 mg/kg i.p. daily
How it was run: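 Female nude mice carried s.c. MKN-45 xenografts, 30–50 mm³ at baseline. They received the Met TKI at 15 mg/kg i.p. in 5% DMSO:saline, or vehicle, daily for 3–4 weeks. SPECT/CT imaging was done 90 min after injection of ⁹⁹ᵐTc-labelled Met peptide, at baseline and then weekly. Tumour uptake was expressed as %ID/g normalised to a 20 g mouse. n = 9 per group; groups were compared by Welch t-test.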

[9] = tested on: MKN-45 xenografts; assay: Tumor weight and histologic grading; format: in vivo, athymic female nude mice (human MKN-45 tumor)
How it was run: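 SPECT-imaged MKN-45 mice, given the Met TKI daily i.p. or vehicle, were euthanised after the last imaging session at 3 weeks. Tumours were weighed (> 0.5 g counted) and formalin-fixed, paraffin-embedded sections were stained with H&E (necrosis, graded up to +4 severe) or ApopTag (apoptosis).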

[10] = tested on: tumor responses to Met-targeted therapeutics; conditions: ref [19],[26],[47],[48], cited from earlier work
[11] = tested on: extracellular domain of human Met; conditions: fluorescence polarization; cited from earlier work
[12] = tested on: MKN-45 xenografts; parameters: species or system athymic female nude mice (human MKN-45 tumor); conditions: in vivo
[13] = in vivo; parameters: species or system athymic female nude mice (human U87-MG tumor); conditions: female, athymic nude (Ncr-nu/nu), mouse, iv, total radioactivity
[14] = tested on: U87-MG xenografts; assay: in vivo; parameters: species or system athymic female nude mice (human U87-MG tumor)
[15] = tested on: MKN-45 xenografts; format: in vivo, athymic female nude mice (human MKN-45 tumor); conditions: 60 minutes postinjection
[16] = tested on: Met (U87-MG cells); assay: Saturation binding, U87-MG cells; parameters: species or system human
How it was run: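 U87-MG cells were grown in DMEM with 2 mM L-glutamine, 0.1 mM NEAA, 1 mM pyruvate and 10% FBS, then placed in tubes (0.2–1.0 × 10⁶ cells) on the assay day. Duplicates were incubated with 0.2–10 nM ⁹⁹ᵐTc-labelled Met peptide for 2 h at 4°C, with nonspecific binding defined by 10^−6.3 M unlabelled peptide. Pellets were washed twice with PBS and counted. MKN-45 cells were plated (0.2 × 10⁶/well) the day before and trypsinised for counting. Kd and Bmax came from one-site nonlinear fits.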

[17] = in vivo; parameters: species or system athymic female nude mice (human SNU-16 tumor); conditions: female, athymic nude (Ncr-nu/nu), mouse, iv, total radioactivity
[18] = tested on: SNU-16 xenografts; assay: in vivo; parameters: species or system athymic female nude mice (human SNU-16 tumor)
[19] = in vivo; parameters: species or system athymic female nude mice (human MKN-45 tumor); conditions: female, athymic nude (Ncr-nu/nu), mouse, iv, total radioactivity
[20] = tested on: MKN-45 xenografts; assay: in vivo; parameters: species or system athymic female nude mice (human MKN-45 tumor)
[21] = target: T1, hepatocyte growth factor tyrosine kinase receptor (Met) (human (endogenous in MKN-45 and U87-MG), UniProt P08581 25-1390); assay: in vivo biodistribution with blocking
T1 sequence (P08581 25-1390): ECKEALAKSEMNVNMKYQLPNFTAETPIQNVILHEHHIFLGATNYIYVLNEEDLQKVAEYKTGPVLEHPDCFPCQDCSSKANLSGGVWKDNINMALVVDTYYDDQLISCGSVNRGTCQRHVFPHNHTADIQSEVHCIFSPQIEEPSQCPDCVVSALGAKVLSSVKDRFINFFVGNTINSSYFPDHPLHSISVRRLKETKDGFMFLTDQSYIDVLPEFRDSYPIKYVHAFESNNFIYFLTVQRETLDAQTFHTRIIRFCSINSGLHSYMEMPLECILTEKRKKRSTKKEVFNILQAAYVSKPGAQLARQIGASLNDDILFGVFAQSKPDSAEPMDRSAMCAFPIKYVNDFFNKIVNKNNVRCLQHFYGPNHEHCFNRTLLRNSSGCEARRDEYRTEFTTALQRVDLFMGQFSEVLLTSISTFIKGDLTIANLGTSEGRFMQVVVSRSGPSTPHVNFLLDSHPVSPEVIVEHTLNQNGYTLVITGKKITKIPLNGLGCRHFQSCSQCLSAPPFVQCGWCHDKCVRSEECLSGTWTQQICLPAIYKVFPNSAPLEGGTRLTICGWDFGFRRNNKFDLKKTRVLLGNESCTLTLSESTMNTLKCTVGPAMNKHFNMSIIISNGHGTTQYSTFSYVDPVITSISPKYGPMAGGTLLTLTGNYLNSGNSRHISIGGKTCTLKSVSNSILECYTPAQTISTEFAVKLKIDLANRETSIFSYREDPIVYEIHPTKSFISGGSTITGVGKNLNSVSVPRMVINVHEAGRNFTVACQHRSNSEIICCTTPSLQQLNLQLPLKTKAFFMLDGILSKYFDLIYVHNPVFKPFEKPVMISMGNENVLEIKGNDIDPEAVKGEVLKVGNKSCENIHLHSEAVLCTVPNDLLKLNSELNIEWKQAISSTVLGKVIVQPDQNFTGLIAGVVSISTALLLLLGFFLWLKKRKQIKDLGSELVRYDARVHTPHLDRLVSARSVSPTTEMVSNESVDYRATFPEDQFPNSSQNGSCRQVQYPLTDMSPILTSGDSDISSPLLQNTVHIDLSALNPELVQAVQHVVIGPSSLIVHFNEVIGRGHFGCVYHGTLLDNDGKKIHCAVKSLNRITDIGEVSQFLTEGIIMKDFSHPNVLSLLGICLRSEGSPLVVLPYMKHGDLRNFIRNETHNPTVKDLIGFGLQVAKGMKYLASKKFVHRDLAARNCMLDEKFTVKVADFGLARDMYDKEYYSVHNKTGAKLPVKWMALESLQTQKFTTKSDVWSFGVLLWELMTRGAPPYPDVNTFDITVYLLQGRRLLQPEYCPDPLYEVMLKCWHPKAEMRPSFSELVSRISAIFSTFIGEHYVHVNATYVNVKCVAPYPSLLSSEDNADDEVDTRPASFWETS

[22] = target: T1, hepatocyte growth factor tyrosine …; assay: radioligand binding

Molecule: Cc1[nH]c(/C=C2\C(=O)Nc3ccc(S(=O)(=O)Cc4c(Cl)cccc4Cl)cc32)c(C)c1C(=O)N1CCC[C@@H]1CN1CCCC1 [PHA 665752, (2R)-1-[[5-[(Z)-[5-[[(2,6-dichlorophenyl)methyl]sulfonyl]-1,2-dihydro-2-oxo-3H-indol-3-ylidene]methyl]-2,4-dimethyl-1H-pyrrol-3-yl]–carbonyl]-2-(1-pyrrolidinylmethyl) pyrrolidine]
- increase in plasma shed Met (ng/mL per g tumor) vs vehicle ([1]; 1, 2, and 3 to 4 weeks after treatment): ~ 2 fold
- slope plasma shed Met/tumor mass ([1]; imaged xenografts, n = 7 (vehicle 43.7)): 77.7 (ng/mL)/(g)
- slope plasma shed Met/tumor mass ([1]; nonimaged xenografts (vehicle 43.8)): 77.5 (ng/mL)/(g)
- tumors with minimal (1+) apoptosis ([2]; 18 or 25 days (vehicle 78%)): 33%
- tumors > 0.5 g ([2]; 18 or 25 days (vehicle 89%)): 78%
- total surface Met expression [3]: total surface Met expression increased
- drug resistance on prolonged exposure [4]: acquired drug resistance associated with increased levels of Met
- extracellular Met expression [4]: extracellular Met expression appeared unchanged
- inhibition of Met phosphorylation [4]: pronounced inhibition of Met phosphorylation
- tumorigenicity, apoptosis and necrosis [5]: reduction of tumorigenicity accompanied with increases in apoptosis and necrosis
- decrease in tumor volume vs vehicle ([6]; day 8, n = 9, not significant): 25%
- decrease in tumor volume vs vehicle ([6]; day 21, n = 9, p = .016): 55%
- fluorescent signal intensity and tumor volume vs vehicle ([7]; 25 days, n = 6 treated, 5 vehicle): these decreases were not significant
- decrease in Cy5^⋆⋆-Met fluorescent signal intensity in tumors vs vehicle ([7]; 11 days): 54%
- decrease in Cy5^⋆⋆-Met fluorescent signal intensity in tumors vs vehicle ([7]; 18 days): 55%
- tumor uptake of [^99mTc]-Met peptide after PHA 665752 ([8]; MKN-45 xenografts): significantly decreased as early as 1 week
- decrease in [^99mTc]-Met peptide tumor uptake (%ID/g) vs vehicle ([8]; day 8, n = 9, p = .005): 43%
- decrease in [^99mTc]-Met peptide tumor uptake (%ID/g) vs vehicle ([8]; day 21, n = 9, not significant): 25%
- tumors with moderately severe apoptosis ([9]; ApopTag, after 3 weeks PHA 665752): 22%
- fraction of severely necrotic tumors ([9]; H&E, after 3 weeks PHA 665752 (vehicle also 78%)): 78%
- fraction of tumors > 0.5 g ([9]; after 3 weeks PHA 665752): 44%

Molecule: OC[C@H]1OC(O)[C@H]([18F])[C@@H](O)[C@@H]1O (some centres unmarked) [[^18F]FDG, [^18F]fluorodeoxyglucose]
- PET detection of tumor response to crizotinib ([10]; Met intracellular kinase inhibition): failed to detect tumor responses
- PET detection of tumor response to CE-355621 ([10]; mAb targeting the Met extracellular domain): detected early tumor responses

Molecule: Cc1cn([C@H]2C[C@H]([18F])[C@@H](CO)O2)c(=O)[nH]c1=O [[^18F]FLT, [^18F]fluorothymidine]
- PET detection of tumor response to crizotinib and BAY 853474 [10]: detected a robust tumor response

Molecule: CC(=O)N[C@@H](C)C(=O)NCC(=O)N[C@@H](CO)C(=O)N[C@H]1CSSC[C@@H](C(=O)N[C@@H](Cc2ccc(O)cc2)C(=O)N[C@@H](CCC(=O)O)C(=O)N[C@H](C(=O)N[C@@H](CCC(=O)O)C(=O)NCC(=O)N[C@H](C(=O)NCC(=O)NCC(=O)NCC(=O)N[C@@H](CCCCNC(=O)CCCC(=O)NCCC(CCNC(C)(C)C(C)=NO)CCNC(C)(C)C(C)=NO)C(N)=O)[C@@H](C)O)[C@@H](C)O)NC(=O)[C@H](Cc2c[nH]c3ccccc23)NC(=O)[C@@H]2CSSC[C@H](NC(=O)[C@H](Cc3ccc(O)cc3)NC1=O)C(=O)N[C@@H](CO)C(=O)NCC(=O)N1CCC[C@H]1C(=O)N1CCC[C@H]1C(=O)N[C@@H](CCCNC(=N)N)C(=O)N[C@@H](Cc1ccccc1)C(=O)N[C@@H](CCC(=O)O)C(=O)N2 (some centres unmarked) [[^99mTc]-Met peptide, metal not drawn] (Ac-AGSCYCSGPPRFECWCYETEGTGGGK([Glutaryl-X1])-NH2; disulfide 4-16, 6-14; C-terminus assumed)
- effect on shed Met plasma concentrations ([1]; imaged vs nonimaged xenografts): does not appear to alter shed Met plasma concentrations
- IC50 [11]: ~200 nM
- reduction in slope (%ID/g), larger vs smaller tumors [12]: 2-3 fold
- slope (%ID/g) of total uptake per tumor vs tumor weight [12]: 4.2 %ID/g
- tissue uptake at 1 h [13]: 1.19 ± 0.11 %ID/g
- tissue uptake at 2 h [13]: 0.71 ± 0.15 %ID/g
- tissue uptake at 3 h [13]: 0.58 ± 0.09 %ID/g
- tumor to muscle ratio reduced vs MKN-45 [14]: 10-16 fold
- visualization of MKN-45 tumors [15]: clearly visualized at 60 minutes
- specific binding ([16]; U87-MG cells (low Met), 2 hours at 4°C): < 40%
- Bmax U87-MG lower than MKN-45 ([16]; U87-MG vs MKN-45 cells): ~ 90 fold
- tissue uptake at 0.5 h [17]: 4.59 ± 0.5 %ID/g
- tissue uptake at 1 h [17]: 2.61 ± 0.82 %ID/g
- tissue uptake at 2 h [17]: 1.3 ± 0.34 %ID/g
- tumor to muscle ratio reduced vs MKN-45 [18]: 2-4 fold
- uptake in nontarget tissues [18]: comparable to the MKN-45 xenografts
- tissue to tissue ratio at 0.5 h [19]: 9.8 ± 2.1
- tissue to tissue ratio at 1 h [19]: 30.1 ± 3.3
- tissue to tissue ratio at 2 h [19]: 49.6 ± 11.3
- tissue to tissue ratio at 3 h [19]: 55.2 ± 13.4
- clearance [20]: > 70%
- kidney to muscle ratio exceeding tumor to muscle ratio [20]: 1.6-3 fold
- primary route of excretion [20]: renal clearance as the primary route of excretion

Molecule: Cys4–16, 6–14; Ac-Ala-Gly-Ser-Cys-Tyr-Cys-Ser-Gly-Pro-Pro-Arg-Phe-Glu-Cys-Trp-Cys-Tyr-Glu-Thr-Glu-Gly-Thr-Gly-Gly-Gly-Lys (bicyclic or more) [unlabeled Met peptide]
- IC50 [11]: 90 nM

- percent decrease of tumor to muscle ratio of [^99mTc]-Met peptide [21]: 53%
Molecule: Ac-AGSCYCSGPPRFECWCYETEGTGGGK (disulfide 6-14, 4-16; also: trifluoroacetate salt) [unlabeled Met peptide (AH-111972 trifluoracetate salt [DX-1662])]

- Kd [22]: 3.31 nM
Molecule: Ac-AGSCYCSGPPRFECWCYETEGTGGGK(cPn216) (disulfide 6-14, 4-16; also: 99mTc chelated by cPn216) [[^99mTc]-Met peptide (AH-113018)]
